The test system of test [1] is Curvularia lunata. As to the kind of experiment: Antifungal activity against Cochliobolus lunatus at 5 mM assessed as initial growth inhibition time. The test is classed as functional. The procedure, abridged:
(§1)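 C. lunatus m118 on agar plates in triplicate, each inhibitor at 5 mM alone or at 5 mM combined with 0.1 mM benzoic acid. Plates centrally inoculated with 7 mm mycelial disks taken from a 48 h solid culture. Radial growth rate (mm/h) from colony diameter over time. Initial growth inhibition time (h) is the time-axis intercept of the linear growth phase extrapolated to 7 mm diameter.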

A short description of test [2]: Inhibition of Cochliobolus lunatus CYP53A15 expressed in Escherichia coli. Also noted: species or system Curvularia lunata. The procedure, abridged: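 His-tagged CYP53A15 from E. coli C43(DE3), Ni-NTA purified, reconstituted with rabbit liver NADPH-P450 reductase and DLPC in pH 7.4 phosphate. Reaction started with 1 mM NADPH and benzoate. para-Hydroxybenzoate formation quantified by HPLC of quenched reactions over time. Enzyme at 5 µM, inhibitors at 300 and 600 µM. Kinetic constants from simultaneous progress-curve analysis.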

For test [3], the system named is Curvularia lunata. As to the kind of experiment: Antifungal activity against Cochliobolus lunatus at 5 mM assessed as radial growth rate. In kind it is functional. The procedure, abridged: as §1
Test [4] deals with Curvularia lunata. As to the kind of experiment: Antifungal activity against Cochliobolus lunatus at 0.1 mM assessed as radial growth rate. In kind it is functional. The procedure, abridged:
as §1

The test system of test [5] is Curvularia lunata. As to the kind of experiment: Antifungal activity against Cochliobolus lunatus delta bph at 5 mM assessed as initial growth inhibition time. In kind it is functional. The procedure, abridged: (§2)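 Δbph deletion strain of C. lunatus (bph gene replaced by hph, hygromycin-selected) on agar with 5 mM test compound, in triplicate. Plates centrally inoculated with 7 mm mycelial disks from a 48 h culture. Radial growth rate (mm/h) measured; initial growth inhibition time (h) taken as the intercept of the extrapolated linear growth phase at 7 mm.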

Test [6] relates to Curvularia lunata. As to the kind of experiment: Antifungal activity against Cochliobolus lunatus. The test is classed as functional. The procedure, abridged:
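C. lunatus m118 (wild type). MIC, the lowest concentration preventing visible growth after overnight incubation, determined by the Radford method.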

Test [7] relates to Curvularia lunata. As to the kind of experiment: Antifungal activity against Cochliobolus lunatus delta bph at 5 mM assessed as radial growth rate. In kind it is functional. The procedure, abridged: as §2
In test [8] the test system is Curvularia lunata. As to the kind of experiment: Antifungal activity against Cochliobolus lunatus at 0.1 mM assessed as initial growth inhibition time. In kind it is functional. The procedure, abridged: as §1

≈ marks a conversion by molar mass, not a printed value.

The Ki is the dissociation constant of the complex between target and ligand, obtained from inhibition or displacement. `C=CCc1ccc(O)c(OC)c1` [EUGENOL]: the Activity with Curvularia lunata [1] worked out at 20 h; in the test with Curvularia lunata [3] it was 0.57 millimeter/hr. For the same compound, the affinity in test [2], expressed as Ki, was 26.2 µM.
On the same counts, the results for `COc1cc(C=O)ccc1O` [VANILLIN] are 12 h, 0.55 millimeter/hr and 29.7 µM.
What is called MIC is the least concentration at which growth counts as inhibited. Read a high MIC as weaker potency. For the compound `O=C(O)c1ccccc1` [BENZOIC ACID], the Activity with Curvularia lunata [1] is 56 h; in the test on Curvularia lunata [4], 0.55 millimeter/hr; with Curvularia lunata [5] it was greater than 1800 h; in the test on Curvularia lunata [7], 0 millimeter/hr; in the test with Curvularia lunata [3], 0.22 millimeter/hr; in the test on Curvularia lunata [8], 12 h. Also, in the test on Curvularia lunata [6], the MIC turned out to be 5 mM (≈ 611 µg/mL).
Consider `C/C=C\c1ccc(O)c(OC)c1` [ISOEUGENOL], for which the Activity was 56 h in the test with Curvularia lunata [1], greater than 1800 h in the test on Curvularia lunata [5], 0 millimeter/hr in the test with Curvularia lunata [7] and 0.29 millimeter/hr with Curvularia lunata [3]. This compound yielded a Ki in test [2] of 14.2 µM.
With `Cc1ccc(C(C)C)c(O)c1` [THYMOL], in test [2], the Ki is 8.2 µM.

Source of the values: ChEMBL document CHEMBL1150428, “CYP53A15 of Cochliobolus lunatus, a target for natural antifungal compounds” (J Med Chem, 2008).
